Converted amounts (≈) assume the structure as drawn.
Key:
[1] = target: Platelet-derived growth factor receptor alpha (Homo sapiens, UniProt P16234); experiment: Inhibition of PDGFRalpha (unknown origin) using FAM-labeled peptide as substrate preincubated for 10 mins followed by substrate addition measured after 25 mins
[2] = target: Mast/stem cell growth factor receptor Kit (Homo sapiens, UniProt P10721); experiment: Inhibition of c-kit (unknown origin) using FAM-labeled peptide as substrate preincubated for 10 mins followed by substrate addition measured after 25 mins
Summary of the method: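 Enzyme was preincubated with compound for 10 min at room temperature, then FAM-labeled peptide with ATP was added for 25 min at 28 °C. After an EDTA stop, the plate was read on a Caliper. IC50 came from non-linear curve fit.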

BMMC [3] = experiment: Antiproliferative activity against BALB/c mouse BMMC after 48 hrs by MTT assay
[4] = Solubility of the compound in water after 24 hrs by HPLC method; type: physicochemical
[5] = Antiproliferative activity against rheumatoid arthritis patient-derived HFLS after 72 hrs by MTT assay; type: functional, Homo sapiens
Summary of the method: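 RA synovial fibroblasts (DMEM, 10% FBS, passage 3) were seeded at 2 × 10^4 cells/well. Compound was given at graded concentrations against an untreated control for 72 h at 37 °C, 5% CO2. MTT was then added for 4 h and absorbance read at 450 nm. IC50 came from non-linear regression of 6-point dose-response curves.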

Homo sapiens [6] = organism: Homo sapiens; experiment: Antiinflammatory activity against rheumatoid arthritis patient-derived HFLS assessed as reduction in IL-6 levels incubated for 30 mins measured after 72 hrs by ELISA; type: functional
Summary of the method: (§1)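 RA patient synovial fibroblasts were kept in high-glucose DMEM with 10% FBS at 37 °C under 5% CO2 and used after 3 passages. Cells were seeded at 2 × 10^4 cells/well in 6-well plates and given compound or vehicle for 30 min. IL-6 and MMP-3 in the supernatant were read by ELISA after 72 h.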

BMMC [7] = experiment: Antiinflammatory activity against BALB/c mouse BMMC assessed as reduction in TNFalpha levels incubated for 30 mins measured after 48 hrs by ELISA; type: functional, cell-based
Summary of the method: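 BALB/c mouse bone-marrow mast cells were grown in RPMI 1640 with 1% non-essential amino acids and 10% FBS at 37 °C under 5% CO2. Cells were seeded at 2 × 10^4 cells/well in 6-well plates and given compound or vehicle for 30 min. Supernatant TNF-α was read by ELISA after 48 h.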

Homo sapiens [8] = organism: Homo sapiens; experiment: Antiinflammatory activity against rheumatoid arthritis patient-derived HFLS assessed as reduction in MMP-3 levels incubated for 30 mins measured after 72 hrs by ELISA; type: functional; summary of the method: as §1

Platelet-derived growth factor receptor alpha, sequence (P16234 whole entry): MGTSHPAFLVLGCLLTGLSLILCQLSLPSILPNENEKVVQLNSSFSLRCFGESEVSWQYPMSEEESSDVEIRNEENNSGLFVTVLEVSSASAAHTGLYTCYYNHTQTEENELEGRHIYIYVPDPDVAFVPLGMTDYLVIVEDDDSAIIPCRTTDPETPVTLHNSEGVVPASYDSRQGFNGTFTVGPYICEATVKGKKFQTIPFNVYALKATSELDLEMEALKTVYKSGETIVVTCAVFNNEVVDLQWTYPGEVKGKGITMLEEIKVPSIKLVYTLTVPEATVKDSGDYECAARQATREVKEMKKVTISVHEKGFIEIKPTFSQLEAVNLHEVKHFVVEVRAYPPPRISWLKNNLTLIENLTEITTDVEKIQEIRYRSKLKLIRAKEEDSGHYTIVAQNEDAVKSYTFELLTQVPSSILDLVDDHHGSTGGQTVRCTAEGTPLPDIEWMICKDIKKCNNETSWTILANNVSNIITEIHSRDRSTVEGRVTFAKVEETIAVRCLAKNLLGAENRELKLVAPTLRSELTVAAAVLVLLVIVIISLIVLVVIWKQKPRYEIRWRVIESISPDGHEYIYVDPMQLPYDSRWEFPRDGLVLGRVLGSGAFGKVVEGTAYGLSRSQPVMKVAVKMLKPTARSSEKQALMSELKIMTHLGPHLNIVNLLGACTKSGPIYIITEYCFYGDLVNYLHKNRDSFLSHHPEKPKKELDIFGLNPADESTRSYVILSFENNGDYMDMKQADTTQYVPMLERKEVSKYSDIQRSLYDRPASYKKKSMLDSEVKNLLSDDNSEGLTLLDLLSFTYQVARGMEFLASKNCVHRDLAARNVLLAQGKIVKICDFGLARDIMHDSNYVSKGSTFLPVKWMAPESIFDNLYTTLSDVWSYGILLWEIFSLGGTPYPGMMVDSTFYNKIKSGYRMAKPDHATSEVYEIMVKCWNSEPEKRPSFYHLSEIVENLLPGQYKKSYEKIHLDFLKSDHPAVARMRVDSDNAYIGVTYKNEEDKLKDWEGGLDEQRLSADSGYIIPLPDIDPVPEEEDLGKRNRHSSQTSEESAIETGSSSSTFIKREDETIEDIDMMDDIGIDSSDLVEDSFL
Mast/stem cell growth factor receptor Kit, sequence (P10721 whole entry): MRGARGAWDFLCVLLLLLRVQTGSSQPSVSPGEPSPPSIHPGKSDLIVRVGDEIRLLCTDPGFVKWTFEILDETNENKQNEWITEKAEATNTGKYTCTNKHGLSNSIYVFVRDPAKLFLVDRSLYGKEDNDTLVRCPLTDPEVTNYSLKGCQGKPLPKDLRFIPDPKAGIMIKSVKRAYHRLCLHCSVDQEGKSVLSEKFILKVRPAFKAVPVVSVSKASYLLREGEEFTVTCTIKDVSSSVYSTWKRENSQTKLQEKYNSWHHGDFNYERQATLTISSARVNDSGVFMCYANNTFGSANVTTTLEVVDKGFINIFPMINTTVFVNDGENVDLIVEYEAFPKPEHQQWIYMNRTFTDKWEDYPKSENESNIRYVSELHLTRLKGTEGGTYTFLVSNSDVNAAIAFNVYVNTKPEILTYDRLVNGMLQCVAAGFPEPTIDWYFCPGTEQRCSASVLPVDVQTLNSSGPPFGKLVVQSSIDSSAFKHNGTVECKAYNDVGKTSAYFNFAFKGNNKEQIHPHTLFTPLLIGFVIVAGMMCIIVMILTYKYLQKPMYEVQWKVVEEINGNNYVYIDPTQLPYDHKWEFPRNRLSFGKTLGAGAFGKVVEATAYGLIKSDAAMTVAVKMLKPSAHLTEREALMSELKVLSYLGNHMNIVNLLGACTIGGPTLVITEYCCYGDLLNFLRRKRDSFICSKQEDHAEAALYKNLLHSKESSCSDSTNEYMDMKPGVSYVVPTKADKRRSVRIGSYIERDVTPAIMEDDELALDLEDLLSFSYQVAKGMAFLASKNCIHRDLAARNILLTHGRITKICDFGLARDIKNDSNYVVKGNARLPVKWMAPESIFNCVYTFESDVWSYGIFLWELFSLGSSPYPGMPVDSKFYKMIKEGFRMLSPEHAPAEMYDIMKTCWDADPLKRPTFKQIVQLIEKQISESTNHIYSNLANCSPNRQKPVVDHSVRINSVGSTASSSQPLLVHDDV

Row | SMILES | IC50 [1] [µM] | IC50 [2] [µM] | IC50 [5] [µM] | further results
1 | Cc1ccc(Nc2nc(N3CCC(NC(=O)c4ccc(C(=O)O)cn4)C3)nc3c2COC3)cc1 (centres undefined) | > 50 | > 50 |  | 
2 | Cc1ccc(NC(=O)c2ccc(CN3CCN(C)CC3)cc2)cc1Nc1nc(-c2cccnc2)cs1 [MASITINIB] |  |  |  | IC50 (BMMC [3]): 0.1 µM
3 | COc1ccc(Nc2nc(N3CCC(NC(=O)c4ccc(C(=O)O)cc4)C3)nc3c2CCC3)cc1OC (centres undefined) |  |  |  | solubility at 24 h [4]: 0.086 mg/mL (≈ 171 µM)
4 | O=C(O)c1ccc(C(=O)NC2CCN(c3nc4c(c(Nc5ccc6c(c5)OCCO6)n3)COC4)C2)nc1 (centres undefined) | > 50 | 49.2 |  | 
5 | COc1cc(Nc2nc(N3CCC(NC(=O)c4ccc(C(=O)O)cn4)C3)nc3c2COC3)cc(OC)c1OC (centres undefined) |  | 31.3 | 31 | IC50 (BMMC [3]): 21.1 µM
6 | COc1cc(Nc2nc(N3CCC(NC(=O)c4ccc(C(=O)O)cn4)C3)nc3c2COC3)cc(OC)c1 (centres undefined) |  | 18.6 | 3.2 | IC50 (BMMC [3]): 2 µM; solubility at 24 h [4]: 0.167 mg/mL (≈ 330 µM); Activity (Homo sapiens [6]): Dose-dependent effect; Activity (BMMC [7]): Dose-dependent effect; Activity (Homo sapiens [8]): Dose-dependent effect
7 | COc1ccc(Nc2nc(N3CCC(NC(=O)c4ccc(C(=O)O)cn4)C3)nc3c2COC3)cc1OC (centres undefined) |  | > 50 |  | 
8 | CCCCCCCNc1nc(N2CCC(NC(=O)c3ccc(C(=O)O)cn3)C2)nc2c1COC2 (centres undefined) | > 50 | 25.8 | 8.1 | IC50 (BMMC [3]): 13 µM; Activity (BMMC [7]): Dose-dependent effect
9 | CCCCCCNc1nc(N2CCC(NC(=O)c3ccc(C(=O)O)cn3)C2)nc2c1COC2 (centres undefined) | > 50 | > 50 | 4 | Activity (Homo sapiens [6]): Dose-dependent effect; Activity (Homo sapiens [8]): Dose-dependent effect
10 | Cc1ccc(Nc2nc(N3CCC(NC(=O)c4ccc(C(=O)O)cn4)C3)nc3c2COC3)cc1C (centres undefined) | > 50 | > 50 | 11.2 | 

Second part, led by results:

Row | IC50 [1] [µM] | IC50 [2] [µM] | SMILES | IC50 [5] [µM] | further results
11 | > 50 | > 50 | COc1ccc(Nc2nc(N3CCC(NC(=O)c4ccc(C(=O)O)cn4)C3)nc3c2COC3)cc1 (centres undefined) |  | 
12 | > 50 | > 50 | CCOCCCNc1nc(N2CCC(NC(=O)c3ccc(C(=O)O)cn3)C2)nc2c1COC2 (centres undefined) |  | 
13 | > 50 | > 50 | COCCCNc1nc(N2CCC(NC(=O)c3ccc(C(=O)O)cn3)C2)nc2c1COC2 (centres undefined) |  | 
14 | > 50 | > 50 | CCc1ccc(Nc2nc(N3CCC(NC(=O)c4ccc(C(=O)O)cn4)C3)nc3c2COC3)cc1 (centres undefined) | 9.4 | 
15 | > 50 | > 50 | CCCCCNc1nc(N2CCC(NC(=O)c3ccc(C(=O)O)cn3)C2)nc2c1COC2 (centres undefined) |  | 
16 | > 50 | > 50 | O=C(O)c1ccc(C(=O)NC2CCN(c3nc4c(c(NC5CCCCC5)n3)COC4)C2)nc1 (centres undefined) | 5.4 | 

Source: ChEMBL document CHEMBL4229503, “Discovery of novel Syk/PDGFR-α/c-Kit inhibitors as multi-targeting drugs to treat rheumatoid arthritis” (Bioorg Med Chem, 2018)
